The source of these data is ChEMBL document CHEMBL4024770, “Augmentation of Anticancer Drug Efficacy in Murine Hepatocellular Carcinoma Cells by a Peripherally Acting Competitive N-Methyl-d-aspartate (NMDA) Receptor Antagonist” (J Med Chem, 2017).

The source made the active and inactive calls. The rule behind the calls is not given here.

Test [1] addresses Glutamate receptor ionotropic, kainate 3 (Rattus norvegicus, UniProt P42264). Kind of test: Displacement of [3H]-KA from recombinant homomeric rat GluK3a receptor expressed in baculovirus infected Sf9 insect cell membranes by scintillation counting method.
Test [2] deals with Glutamate receptor ionotropic, kainate 2 (Rattus norvegicus, UniProt P42260). Kind of test: Displacement of [3H]-KA from recombinant homomeric rat GluK2 (V,C,R)a receptor expressed in baculovirus infected Sf9 insect cell membranes by scintillation counting method.
Chain of Glutamate receptor ionotropic, kainate 2 (P42260 whole entry): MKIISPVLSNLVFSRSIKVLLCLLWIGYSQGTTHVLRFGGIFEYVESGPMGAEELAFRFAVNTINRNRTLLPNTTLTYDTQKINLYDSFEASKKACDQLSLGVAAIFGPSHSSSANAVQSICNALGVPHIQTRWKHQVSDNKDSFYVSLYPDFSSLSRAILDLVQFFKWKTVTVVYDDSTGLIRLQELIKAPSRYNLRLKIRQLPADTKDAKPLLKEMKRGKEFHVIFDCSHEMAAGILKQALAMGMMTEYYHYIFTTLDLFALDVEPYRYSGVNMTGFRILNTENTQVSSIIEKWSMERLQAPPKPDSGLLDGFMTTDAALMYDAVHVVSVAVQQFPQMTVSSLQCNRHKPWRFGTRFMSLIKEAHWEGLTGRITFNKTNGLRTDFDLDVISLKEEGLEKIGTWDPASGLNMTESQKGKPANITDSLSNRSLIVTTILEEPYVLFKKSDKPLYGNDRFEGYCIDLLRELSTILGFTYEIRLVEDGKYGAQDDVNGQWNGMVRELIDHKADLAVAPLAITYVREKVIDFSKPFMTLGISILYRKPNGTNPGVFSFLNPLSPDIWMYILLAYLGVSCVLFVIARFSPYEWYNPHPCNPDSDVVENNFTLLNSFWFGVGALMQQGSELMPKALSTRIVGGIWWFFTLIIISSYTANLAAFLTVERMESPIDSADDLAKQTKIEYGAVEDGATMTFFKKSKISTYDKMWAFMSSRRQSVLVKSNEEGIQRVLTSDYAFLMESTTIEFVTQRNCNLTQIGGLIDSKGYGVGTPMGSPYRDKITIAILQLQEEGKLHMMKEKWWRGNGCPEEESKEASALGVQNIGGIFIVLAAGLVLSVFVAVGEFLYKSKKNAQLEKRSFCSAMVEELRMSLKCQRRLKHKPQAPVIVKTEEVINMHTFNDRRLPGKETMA
The target in test [3] is Glutamate receptor ionotropic, kainate 1 (Rattus norvegicus, UniProt P22756). Kind of test: Displacement of [3H]-SYM2081 from recombinant homomeric rat GluK1 (Q)1b receptor expressed in baculovirus infected Sf9 insect cell membranes by scintillation counting method.
Chain of Glutamate receptor ionotropic, kainate 1 (P22756 whole entry): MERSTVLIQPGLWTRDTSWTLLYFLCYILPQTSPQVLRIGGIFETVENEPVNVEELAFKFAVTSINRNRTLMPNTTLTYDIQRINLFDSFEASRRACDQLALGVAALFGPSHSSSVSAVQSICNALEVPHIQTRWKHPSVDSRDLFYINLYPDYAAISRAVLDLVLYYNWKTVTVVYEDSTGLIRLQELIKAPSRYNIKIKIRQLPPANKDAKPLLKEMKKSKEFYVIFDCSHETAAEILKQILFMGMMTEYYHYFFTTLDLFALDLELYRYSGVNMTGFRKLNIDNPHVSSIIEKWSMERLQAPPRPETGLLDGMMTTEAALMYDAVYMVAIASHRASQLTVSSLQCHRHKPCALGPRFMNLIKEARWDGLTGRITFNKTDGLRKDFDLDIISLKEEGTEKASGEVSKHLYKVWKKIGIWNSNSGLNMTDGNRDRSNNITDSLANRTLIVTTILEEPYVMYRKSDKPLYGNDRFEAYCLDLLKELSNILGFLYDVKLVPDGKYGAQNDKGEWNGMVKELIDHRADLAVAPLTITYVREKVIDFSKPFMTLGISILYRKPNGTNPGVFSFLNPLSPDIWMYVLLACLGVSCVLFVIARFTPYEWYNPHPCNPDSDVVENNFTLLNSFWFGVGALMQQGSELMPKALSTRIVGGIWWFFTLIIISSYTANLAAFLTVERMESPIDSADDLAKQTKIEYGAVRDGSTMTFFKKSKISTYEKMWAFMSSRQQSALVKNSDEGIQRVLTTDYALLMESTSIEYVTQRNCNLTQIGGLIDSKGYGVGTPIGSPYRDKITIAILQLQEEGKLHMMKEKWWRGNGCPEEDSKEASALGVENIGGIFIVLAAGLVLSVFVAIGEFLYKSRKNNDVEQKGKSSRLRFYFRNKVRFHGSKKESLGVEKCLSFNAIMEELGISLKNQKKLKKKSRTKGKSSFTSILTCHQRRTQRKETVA
Test [4] can be described thus: Displacement of [3H]-AMPA from AMPA receptor in Sprague-Dawley rat brain synaptosomes after 30 mins by scintillation counting method. It is filed as subcellular.
A short description of test [5]: Displacement of [3H]-KA from KA receptor in Sprague-Dawley rat brain synaptosomes after 60 mins by scintillation counting method. It is filed as subcellular.
Test [6] can be described thus: Displacement of [3H]-CGP-39653 from NMDA receptor in Sprague-Dawley rat brain synaptosomes after 60 mins by scintillation counting method. The format is subcellular.
The target in test [7] is Glutamate NMDA receptor; Grin1/Grin2b (Rattus norvegicus, UniProt P35439+Q00960). Kind of test: Antagonist activity at recombinant rat GluN1a/GluN2B expressed in Xenopus laevis oocytes assessed as inhibition of glycine/glutamate-mediated current responses by two-electrode voltage clamp method. It is filed as cell-based. Summed up: (§1)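 Xenopus oocytes were injected with rat GluN1 and GluN2A–D cRNA (1:2) and recorded 2–6 days later by TEVC at room temperature, −40 mV, in Ba2+-containing recording solution, pH 7.4. Currents were evoked by 100 μM glycine plus glutamate at 2–3× EC50: 10 μM for GluN2A, 3 μM for GluN2B and GluN2C, 1 μM for GluN2D. IC50 from Hill fits per oocyte; Ki estimated.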

For test [8], the species on record is Mus musculus. Kind of test: Antagonist activity at NMDA receptor in Nras driven p53 deficient mouse HCC cell membranes assessed as PGE2 levels at 10 uM after 24 hrs by LC-MS/MS method relative to control. Also noted: scale not given: the % may be the effect or the level left. The method in brief: (§2)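 Mouse Nras-driven p53−/− HCC cells in DMEM with 2 mM L-glutamine, 10% heat-inactivated FBS and penicillin/streptomycin. Cells incubated 24 h with or without antagonist, either without LPS or with 2.5 μg/mL LPS in the growth medium. Cells washed three times with ice-cold HBSS and lysed in acetonitrile on ice. PGE₂ in lysates measured by LC-MS/MS (LLOQ 1 nM) and expressed as % of control; n=3.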

A short description of test [9]: Antiproliferative activity against Nras driven p53 deficient mouse HCC cells assessed as cell viability at 100 uM after 72 hrs by resazurin assay relative to control. The format is functional. The conditions noted are these: read-out: Activity.
For test [10], the species on record is Mus musculus. Kind of test: Antagonist activity at NMDA receptor in Nras driven p53 deficient mouse HCC cell membranes assessed as potentiation of 2.5 uM sorafenib-mediated antiproliferative activity by measuring cell viability at 100 uM after 72 hrs by resazurin assay (reference value: […] +/- […]%).
Test [11] has as its target Ionotropic glutamate receptor NMDA 1/2D (Rattus norvegicus, UniProt P35439+Q62645). As to the kind of experiment: Antagonist activity at recombinant rat GluN1a/GluN2D expressed in Xenopus laevis oocytes assessed as inhibition of glycine/glutamate-mediated current responses by two-electrode voltage clamp method. It is filed as cell-based. Summed up:
as §1

For test [12], the target named is Glutamate NMDA receptor; Grin1/Grin2a (Rattus norvegicus, UniProt P35439+Q00959). Kind of test: Antagonist activity at recombinant rat GluN1a/GluN2A expressed in Xenopus laevis oocytes assessed as inhibition of glycine/glutamate-mediated current responses by two-electrode voltage clamp method. The format is cell-based. Summed up:
as §1

The species entered for test [13] is Mus musculus. As to the kind of experiment: Antagonist activity at NMDA receptor in Nras driven p53 deficient mouse HCC cell membranes assessed as potentiation of 1 uM sorafenib-mediated antiproliferative activity by measuring cell viability at 100 uM after 72 hrs by resazurin assay (reference value: […] +/- […]%).
Test [14] is filed under the species Mus musculus. As to the kind of experiment: Antagonist activity at NMDA receptor in Nras driven p53 deficient mouse HCC cell membranes assessed as potentiation of 10 uM sorafenib-mediated antiproliferative activity by measuring cell viability at 100 uM after 72 hrs by resazurin assay (reference value: […] +/- […]%).
The species named for test [15] is Mus musculus. As to the kind of experiment: Antagonist activity at NMDA receptor in Nras driven p53 deficient mouse HCC cell membranes assessed as LPS-stimulated PGE2 levels at 10 uM after 24 hrs by LC-MS/MS method (reference value: 162 +/- 7%). Also noted: scale not given: the % may be the effect or the level left. The method in brief: as §2
Test [16] concerns the target Glutamate NMDA receptor; Grin1/Grin2c (Rattus norvegicus, UniProt P35439+Q00961). Kind of test: Antagonist activity at recombinant rat GluN1a/GluN2C expressed in Xenopus laevis oocytes assessed as inhibition of glycine/glutamate-mediated current responses by two-electrode voltage clamp method. It is filed as cell-based. Summed up: as §1
Test [17] is filed under the species Mus musculus. As to the kind of experiment: Antagonist activity at NMDA receptor in Nras driven p53 deficient mouse HCC cell membranes assessed as inhibition of NMDA-induced intracellular Ca2+ transients at 20 uM […] by fluo-4AM dye-based fluorescence assay. Summed up: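 Intact murine HCC cells loaded with 5 μM Fluo-4-AM for 45 min, then washed out for 20 min in BSS (mM: 2.5 KCl, 152 NaCl, 10 glucose, 2 CaCl₂, 10 HEPES, pH 7.4). 150 μM NMDA applied for 15 s by fast perfusion, alone or together with antagonist. Fluorescence imaged with 495 nm excitation on a CCD camera. Read-out is the percentage of cells showing induced Ca²⁺ transients; n=5.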

Test [18] is filed under the species Mus musculus. Kind of test: Antagonist activity at NMDA receptor in Nras driven p53 deficient mouse HCC cell membranes assessed as potentiation of 5 uM sorafenib-mediated antiproliferative activity by measuring cell viability at 100 uM after 72 hrs by resazurin assay (reference value: […] +/- […]%).

Chain of Glutamate receptor ionotropic, kainate 3 (P42264 whole entry): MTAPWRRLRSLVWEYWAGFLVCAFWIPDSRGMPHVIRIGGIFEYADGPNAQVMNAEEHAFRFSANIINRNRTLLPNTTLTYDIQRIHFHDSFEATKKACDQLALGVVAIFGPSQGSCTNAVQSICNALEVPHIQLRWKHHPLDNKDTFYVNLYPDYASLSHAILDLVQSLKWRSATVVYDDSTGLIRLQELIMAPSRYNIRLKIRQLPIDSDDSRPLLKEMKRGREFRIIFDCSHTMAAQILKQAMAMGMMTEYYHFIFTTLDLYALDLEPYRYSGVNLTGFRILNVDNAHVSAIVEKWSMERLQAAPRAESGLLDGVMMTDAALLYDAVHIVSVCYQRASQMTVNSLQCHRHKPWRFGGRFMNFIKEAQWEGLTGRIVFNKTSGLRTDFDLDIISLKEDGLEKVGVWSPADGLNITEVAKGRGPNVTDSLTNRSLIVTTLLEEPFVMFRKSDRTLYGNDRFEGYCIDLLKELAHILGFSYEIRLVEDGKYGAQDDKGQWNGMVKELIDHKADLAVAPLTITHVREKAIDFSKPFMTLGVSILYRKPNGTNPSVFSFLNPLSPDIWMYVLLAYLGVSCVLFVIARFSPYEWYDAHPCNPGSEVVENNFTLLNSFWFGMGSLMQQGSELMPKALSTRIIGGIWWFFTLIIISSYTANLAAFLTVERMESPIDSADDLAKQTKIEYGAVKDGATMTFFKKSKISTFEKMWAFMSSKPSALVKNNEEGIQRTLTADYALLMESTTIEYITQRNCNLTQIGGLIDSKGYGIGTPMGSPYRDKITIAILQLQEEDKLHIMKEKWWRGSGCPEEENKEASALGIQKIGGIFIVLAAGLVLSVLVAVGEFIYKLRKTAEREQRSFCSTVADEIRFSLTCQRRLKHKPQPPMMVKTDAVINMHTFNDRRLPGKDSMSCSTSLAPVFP
Chain of Glutamate NMDA receptor; Grin1/Grin2c (Q00961 whole entry, other chains not shown, the tested form may be a part): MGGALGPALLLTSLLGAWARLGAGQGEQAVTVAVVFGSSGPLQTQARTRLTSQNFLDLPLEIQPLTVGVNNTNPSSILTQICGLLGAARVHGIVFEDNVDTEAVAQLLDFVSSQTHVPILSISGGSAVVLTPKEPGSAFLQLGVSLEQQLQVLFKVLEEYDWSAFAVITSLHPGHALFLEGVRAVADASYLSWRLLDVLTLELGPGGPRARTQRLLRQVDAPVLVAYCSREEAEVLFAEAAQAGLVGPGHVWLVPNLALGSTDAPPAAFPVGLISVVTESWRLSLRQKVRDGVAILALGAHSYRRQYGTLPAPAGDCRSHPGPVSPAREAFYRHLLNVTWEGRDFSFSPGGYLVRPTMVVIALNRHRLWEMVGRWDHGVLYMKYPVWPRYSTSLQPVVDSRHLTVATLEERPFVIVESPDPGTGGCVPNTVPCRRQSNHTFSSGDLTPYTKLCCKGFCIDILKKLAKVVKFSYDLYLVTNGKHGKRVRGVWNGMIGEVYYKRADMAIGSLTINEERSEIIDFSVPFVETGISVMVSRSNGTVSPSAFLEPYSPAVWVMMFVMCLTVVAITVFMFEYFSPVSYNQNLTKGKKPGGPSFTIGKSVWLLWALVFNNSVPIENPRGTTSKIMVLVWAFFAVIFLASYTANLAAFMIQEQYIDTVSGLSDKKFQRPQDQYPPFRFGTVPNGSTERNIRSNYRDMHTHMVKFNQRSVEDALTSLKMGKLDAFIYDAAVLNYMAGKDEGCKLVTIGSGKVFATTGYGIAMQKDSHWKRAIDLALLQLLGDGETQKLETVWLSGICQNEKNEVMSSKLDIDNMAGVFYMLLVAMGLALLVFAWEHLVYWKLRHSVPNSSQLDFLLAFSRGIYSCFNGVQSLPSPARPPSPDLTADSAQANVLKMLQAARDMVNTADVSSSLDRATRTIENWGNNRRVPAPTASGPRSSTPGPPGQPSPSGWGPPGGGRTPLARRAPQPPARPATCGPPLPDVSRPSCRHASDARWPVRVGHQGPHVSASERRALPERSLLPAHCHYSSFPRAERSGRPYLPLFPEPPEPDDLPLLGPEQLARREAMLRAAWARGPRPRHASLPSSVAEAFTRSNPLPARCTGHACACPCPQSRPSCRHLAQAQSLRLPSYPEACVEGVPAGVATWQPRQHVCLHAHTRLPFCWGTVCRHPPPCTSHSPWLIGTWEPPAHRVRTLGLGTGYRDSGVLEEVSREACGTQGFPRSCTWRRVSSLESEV

Turning to `Cc1ccc([C@H]2CCN[C@@H]2C(=O)O)cc1C(=O)O`, the Ki in [1], in test [2] and in test [3] was more than 100 µM in each case. Besides, the IC50 in test [4] and in test [5] was more than 100 µM throughout.
As for `O=C(O)c1cc([C@H]2CCN[C@@H]2C(=O)O)ccc1Br`, the Ki in test [1], in test [2] and in [3] was more than 100 µM in each case. The IC50 in [4] and in [5] was more than 100 µM in each case.
For the compound `O=C(O)[C@H]1NCC[C@@H]1c1cccc(B(O)O)c1`, the Ki in test [1] was more than 100 µM; in test [2], more than 1000 µM; in test [3], more than 1000 µM; in test [6], more than 100 µM. Besides, the IC50 in test [4] and in [5] was more than 100 µM each time.
Consider `O=C(O)[C@H]1NCC[C@@H]1c1cccc(Cl)c1`, for which the Ki in test [1], in [2], in test [3] and in test [6] was more than 100 µM in each case. Moreover, the half-maximal inhibitory concentration (IC50) in test [4] and in test [5] was more than 100 µM each time.
`NC(=O)c1cccc([C@H]2CCN[C@@H]2C(=O)O)c1`: the Ki in test [1], in [2], in [3] and in test [6] was more than 100 µM throughout. Besides, the IC50 in test [4] and in [5] was more than 100 µM throughout.
In the case of `N[C@H](CCCP(=O)(O)O)C(=O)O`, the Ki in [7] is 2.8 µM; in test [11], 21 µM; in test [12], 0.39 µM; in [16] it was 5.9 µM. In addition, the Activity in the test listed under Mus musculus [8] came to 58%; in the test filed under Mus musculus [10], 63%; in the test filed under Mus musculus [13], 70%; in the test filed under Mus musculus [14], 16%; in the test listed under Mus musculus [15], 110%; in the test listed under Mus musculus [18], 44%. Moreover, the viability at 100 µM in test [9] is 79%. The inhibition entry in the test listed under Mus musculus [17] was “Active”.
For the compound `O=C(O)[C@H]1NCC[C@@H]1c1ccc(O)c(O)c1`, the half-inhibitory concentration (IC50) in test [4] and in test [5] was more than 100 µM throughout. Further, in [6], the Ki was 35 µM. Also, the negative-log Ki (pKi) in test [6] turned out to be 4.46.
Take `Nc1cccc([C@H]2CCN[C@@H]2C(=O)O)c1`: the IC50 in test [4] and in test [5] was more than 100 µM in each case. In [6], this compound had a Ki of more than 100 µM.
On to `Cl.O=C(O)c1cc([C@H]2CCN[C@@H]2C(=O)O)ccc1F`, for which the Ki is 11 µM in [1], more than 100 µM in test [2], 12 µM in test [3] and 4.6 µM in test [6]. For the same compound, the figures for the half-maximal inhibitory concentration (IC50) in test [4] and in [5] were more than 100 µM and 59 µM, respectively. In test [5], this compound returned a negative logarithm of the IC50 (pIC50) of 4.23. Also, in test [6], the negative-log Ki (pKi) is recorded as 5.34.
On to `O=C(O)[C@H]1NCC[C@@H]1c1cccc(C(F)(F)F)c1`, for which the inhibitory constant (Ki) in test [1], in test [2], in [3] and in test [6] was more than 100 µM throughout. Moreover, the IC50 in [4] and in test [5] was more than 100 µM throughout.
As to `N#Cc1cccc([C@H]2CCN[C@@H]2C(=O)O)c1`, the inhibitory constant (Ki) is more than 1000 µM in [1], more than 1000 µM in [2], more than 1000 µM in test [3] and more than 100 µM in [6]. Besides, the IC50 in [4] and in test [5] was more than 100 µM each time.
